The target in the assay is T1, Histone deacetylase 11 (Homo sapiens, UniProt Q96DB2).
T1 sequence (Q96DB2 whole entry): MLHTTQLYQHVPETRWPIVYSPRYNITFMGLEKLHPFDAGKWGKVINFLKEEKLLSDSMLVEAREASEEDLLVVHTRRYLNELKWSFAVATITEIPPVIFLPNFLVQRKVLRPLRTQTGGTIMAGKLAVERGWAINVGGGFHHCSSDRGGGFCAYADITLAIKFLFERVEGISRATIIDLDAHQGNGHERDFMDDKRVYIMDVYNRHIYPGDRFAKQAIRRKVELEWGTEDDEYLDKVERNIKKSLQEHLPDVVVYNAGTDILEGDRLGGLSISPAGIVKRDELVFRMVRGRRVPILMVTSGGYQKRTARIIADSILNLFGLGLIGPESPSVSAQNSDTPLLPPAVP
Description: Inhibition of full length human HDAC11 using FAM-labeled acetylated peptide as substrate by electrophoretic mobility shift assay. Put shortly: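 Full-length human HDAC isoform enzymatic assay by electrophoretic mobility shift, using a FAM-labelled acetylated peptide substrate. […] Values are the mean of duplicate experiments with 95% confidence intervals.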
For orientation: Mobility shift assays separate free from complexed probe on a gel.

1 molecule from BindingDB's records for doi:10.1021/acs.jmedchem.0c01922 (University of Toronto Mississauga, 2021) can be followed below.

Where only a bound is given, the exact number is not on record here.

Turning to `O=C(NO)c1ccc(CN(Cc2cccnc2)S(=O)(=O)c2cc(F)c(F)c(F)c2F)cc1`, the IC50 (in general, the point on the concentration scale where inhibition reaches its midpoint) was over 1000 nM.
